Assay [1] deals with HCT-116. In words: Antiproliferative activity against human HCT116 cells after 48 hrs by MTT assay. Type of assay: functional, cell-based. Conditions: for IC50: HCT-116, 48 h. Put shortly:
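Cells grown in RPMI 1640 with 10% FBS; about 4×10^3 cells per well seeded, held 24 h at 37°C in 5% CO2, then exposed to compounds at six concentrations (0.001–100 μM) for 48 h. MTT added at 0.5 mg/mL final for 4 h at 37°C, formazan dissolved in DMSO, absorbance read at 540 nm.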

Assay [2] relates to MCF7. Kind of assay: Antiproliferative activity against human MCF7 cells after 48 hrs by MTT assay. Type of assay: functional, cell-based. Particulars: for IC50: MCF7, 48 h.
Assay [3] has as its system 143B. Kind of assay: Antiproliferative activity against human 143B cells after 48 hrs by MTT assay. In kind it is functional, cell-based.
Assay [4] deals with T1, Cathepsin K (Homo sapiens) (UniProt P43235).
T1 sequence (whole entry): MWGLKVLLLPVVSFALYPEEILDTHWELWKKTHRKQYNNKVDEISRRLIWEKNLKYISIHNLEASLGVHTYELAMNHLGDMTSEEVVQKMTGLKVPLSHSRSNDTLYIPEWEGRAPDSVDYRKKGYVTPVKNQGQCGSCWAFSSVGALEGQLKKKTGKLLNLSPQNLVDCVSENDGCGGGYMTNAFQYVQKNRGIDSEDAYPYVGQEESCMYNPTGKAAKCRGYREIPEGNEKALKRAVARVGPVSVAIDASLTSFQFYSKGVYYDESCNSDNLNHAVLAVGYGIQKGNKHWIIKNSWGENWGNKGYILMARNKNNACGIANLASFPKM
Kind of assay: Inhibition of recombinant human Cathepsin-K at 5 uM preincubated for 15 mins followed by Z-Phe-Arg-AMC addition measured after 30 mins by fluorescence assay relative to control. Put shortly:
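Recombinant human Cat K (5.5 ng/mL) in 50 mM sodium acetate, 2.5 mM EDTA, 1 mM DTT, pH 6.0, preincubated with compound (5 μM screen) 15 min at 37°C. Reaction started with Z-Phe-Arg-AMC (10 μM, as added). Fluorescence (ex 355/em 460 nm) read after 30 min; inhibition rate calculated from intensity.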

In assay [5] the target is Procathepsin L (Homo sapiens) (UniProt P07711). Kind of assay: Inhibition of Cathepsin-L (unknown origin) at 5 uM preincubated for 15 mins followed by Z-Phe-Arg-AMC addition measured after 30 mins by fluorescence assay relative to control. Put shortly: (§1)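 Run as for the Cat K assay: enzyme in 50 mM sodium acetate, 2.5 mM EDTA, 1 mM DTT, pH 6.0, compounds screened at 5 μM, 15 min preincubation at 37°C, substrate added, fluorescence (ex 355/em 460 nm) read at 30 min. Substrates: Cat B Z-Arg-Arg-AMC; Cat S Ac-Lys-Gln-Lys-Leu-Arg-AMC; Cat L as for Cat K.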
Chain of Procathepsin L (Homo sapiens) (P07711 114-333 limits assumed): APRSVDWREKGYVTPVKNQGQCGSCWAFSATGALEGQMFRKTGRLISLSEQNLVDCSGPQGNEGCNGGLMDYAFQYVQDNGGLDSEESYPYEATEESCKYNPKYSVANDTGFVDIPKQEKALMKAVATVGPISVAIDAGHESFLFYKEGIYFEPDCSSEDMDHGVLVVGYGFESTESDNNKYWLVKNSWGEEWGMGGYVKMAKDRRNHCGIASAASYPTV

In assay [6] the target is Cathepsin B (Homo sapiens) (UniProt P07858). In words: Inhibition of Cathepsin-B (unknown origin) at 5 uM preincubated for 15 mins followed by Z-Arg-Arg-AMC addition measured after 30 mins by fluorescence assay relative to control. Put shortly:
as §1

The target of assay [7] is Cathepsin S (Homo sapiens) (UniProt P25774). Kind of assay: Inhibition of Cathepsin-S (unknown origin) at 5 uM preincubated for 15 mins followed by Ac-Lys-Gln-Lys-Leu-Arg-AMC addition measured after 30 mins by fluorescence assay relative to control. Put shortly:
as §1

The structures appear in SMILES notation.

Chain of Cathepsin S (Homo sapiens) (P25774 115-331 limits assumed): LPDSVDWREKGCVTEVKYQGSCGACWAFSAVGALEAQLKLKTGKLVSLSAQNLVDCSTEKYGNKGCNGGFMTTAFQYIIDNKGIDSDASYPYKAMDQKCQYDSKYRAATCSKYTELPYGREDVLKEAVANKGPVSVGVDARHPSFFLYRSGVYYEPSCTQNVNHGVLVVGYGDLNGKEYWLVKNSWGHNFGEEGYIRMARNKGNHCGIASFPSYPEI

Take `O=C(/C=C/c1cccc(NS(=O)(=O)c2cc(Cl)cc(Cl)c2)c1)c1nc2ccccc2[nH]1`: the results for the IC50 in assay [1], in assay [2] and in assay [3] were 2.84 µM, 20 µM and 5.95 µM, respectively.

`CC(C)(F)C[C@H](C[C@@H](c1ccc(-c2ccc(S(C)(=O)=O)cc2)cc1)C(F)(F)F)C(=O)NC1(C#N)CC1`: the results for the IC50 in assay [1], in assay [2] and in assay [3] were over 100 µM, 45.4 µM and 12.7 µM, respectively. The inhibition in assay [4] was found to be 100%; in assay [5], 71.3%; in assay [6], 100%; in assay [7] it was 100%.

As to `O=C(Nc1cccc(/C=C/C(=O)c2nc3ccccc3[nH]2)c1)c1cccc(Br)c1`, the IC50 in assay [1] stood at 1.55 µM; in assay [2], 5.21 µM; in assay [3], 4.62 µM.

As to `Cc1cc(C)cc(C(=O)Nc2cccc(/C=C/C(=O)c3nc4ccccc4[nH]3)c2)c1`, the IC50 in assay [1] was determined as 1.55 µM; in assay [2] it was 24.6 µM; in assay [3], 4.01 µM.

For `O=C(Nc1cccc(/C=C/C(=O)c2nc3ccccc3[nH]2)c1)c1ccc(Cl)cc1`, the figures for the IC50 in assay [1], in assay [2] and in assay [3] were 2.27 µM, 8.41 µM and 7.44 µM, respectively.

As to `COc1cccc(C(=O)Nc2cccc(/C=C/C(=O)c3nc4ccccc4[nH]3)c2)c1`, the IC50 in assay [1] was 3.68 µM; in assay [2], 17.8 µM; in assay [3] it was 4.61 µM.

As to `O=c1[nH]cc(F)c(=O)[nH]1` [FLUOROURACIL], the IC50 in assay [1] turned out to be 8.64 µM; in assay [2] it was 32.6 µM; in assay [3] it was 25.2 µM.

In the case of `Cc1ccc(C(=O)Nc2cccc(/C=C/C(=O)c3nc4ccccc4[nH]3)c2)cc1`, the IC50 in assay [1] was 1.66 µM; in assay [2] it was 9.69 µM; in assay [3], 6.56 µM.

As to `O=C(/C=C/c1cccc(NC(=O)c2ccccc2Br)c1)c1nc2ccccc2[nH]1`, the IC50 was 1.68 µM in assay [1], 4.52 µM in assay [2] and 6.05 µM in assay [3].

Consider `O=C(Nc1cccc(/C=C/C(=O)c2nc3ccccc3[nH]2)c1)c1ccccc1`, for which the IC50 in assay [1] came to 2.44 µM; in assay [2], 11.2 µM; in assay [3] it was 8.34 µM.

`Cc1cc(C)cc(S(=O)(=O)Nc2cccc(/C=C/C(=O)c3nc4ccccc4[nH]3)c2)c1`: the values for the IC50 in assay [1], in assay [2] and in assay [3] were 1.22 µM, 4.57 µM and 3.33 µM, respectively.

With `O=C(Nc1cccc(/C=C/C(=O)c2nc3ccccc3[nH]2)c1)c1cc(Cl)cc(Cl)c1`, the IC50 is 1.65 µM in assay [1], over 100 µM in assay [2] and 3.66 µM in assay [3].

Take `Cc1ccc(S(=O)(=O)Nc2cccc(/C=C/C(=O)c3nc4ccccc4[nH]3)c2)cc1C`: the IC50 was determined as 2.23 µM in assay [1], 5.86 µM in assay [2] and 5.05 µM in assay [3].

As for `O=C(/C=C/c1cccc(NS(=O)(=O)c2ccc(Cl)cc2)c1)c1nc2ccccc2[nH]1`, the IC50 in assay [1] was found to be 1.96 µM; in assay [2], 3.82 µM; in assay [3], 7.45 µM. Besides, the inhibition in assay [4] came to 58.1%; in assay [5], 58%; in assay [6], 23.8%; in assay [7], 89.3%.

For `Cc1cccc(C(=O)Nc2cccc(/C=C/C(=O)c3nc4ccccc4[nH]3)c2)c1`, the IC50 worked out at 1.42 µM in assay [1], 5.59 µM in assay [2] and 4.88 µM in assay [3]. Also, the inhibition came to 78% in assay [4], 88.5% in assay [5], 41.3% in assay [6] and 45.2% in assay [7].

Take `O=C(Nc1cccc(/C=C/C(=O)c2nc3ccccc3[nH]2)c1)c1cccc(Cl)c1`: the IC50 in assay [1] stood at 1.12 µM; in assay [2], 7.83 µM; in assay [3], 3.37 µM. The inhibition in assay [4] stood at 73%; in assay [5], 86%; in assay [6], 30.5%; in assay [7] it was 19.5%.

In the case of `O=C(Nc1cccc(/C=C/C(=O)c2nc3ccccc3[nH]2)c1)c1cccc(C(F)(F)F)c1`, the IC50 in assay [1] came to 3.36 µM; in assay [2], 21.5 µM; in assay [3] it was 9.57 µM.

For the compound `O=C(/C=C/c1cccc(NS(=O)(=O)c2cccc(Cl)c2)c1)c1nc2ccccc2[nH]1`, the IC50 came to 0.737 µM in assay [1], 4.16 µM in assay [2] and 2.51 µM in assay [3]. Further, the inhibition stood at 89.2% in assay [4], 78.9% in assay [5], 15.2% in assay [6] and 52.6% in assay [7].

Regarding `Cc1ccccc1C(=O)Nc1cccc(/C=C/C(=O)c2nc3ccccc3[nH]2)c1`, the values for the IC50 in assay [1], in assay [2] and in assay [3] were 1.87 µM, 5.87 µM and 8.29 µM, respectively.

With `O=C(/C=C/c1ccccc1)c1nc2ccccc2[nH]1`, the inhibition was 37.9% in assay [4], 35.4% in assay [5], 10.1% in assay [6] and 13% in assay [7].

For the compound `COc1ccc(C(=O)Nc2cccc(/C=C/C(=O)c3nc4ccccc4[nH]3)c2)cc1`, the IC50 came out at 4.88 µM in assay [1], 20.1 µM in assay [2] and 6.33 µM in assay [3].

Compound `CCCNC(=O)[C@H]1O[C@@H]1C(=O)N[C@H](C(=O)N1CCC[C@H]1C(=O)O)[C@@H](C)CC` registered an inhibition in assay [6] of 100%.

`O=C(Nc1cccc(/C=C/C(=O)c2nc3ccccc3[nH]2)c1)c1ccc(Br)cc1`: the IC50 in assay [1] turned out to be 2.23 µM; in assay [2], 7 µM; in assay [3], 7.31 µM.

With `Cc1cccc(S(=O)(=O)Nc2cccc(/C=C/C(=O)c3nc4ccccc4[nH]3)c2)c1`, the Activity entry in assay [1], in assay [2] and in assay [3] was “Dose-dependent effect” throughout. Besides, the IC50 in assay [1] was determined as 0.597 µM; in assay [2], 0.886 µM; in assay [3], 0.791 µM. Further, the inhibition in assay [4] was found to be 93.5%; in assay [5], 92.3%; in assay [6], 45.6%; in assay [7], 50.1%.

`Cc1ccc(S(=O)(=O)Nc2cccc(/C=C/C(=O)c3nc4ccccc4[nH]3)c2)cc1`: the IC50 amounted to 1.99 µM in assay [1], 3.22 µM in assay [2] and 3.22 µM in assay [3]. For the same compound, the inhibition in assay [4] was determined as 86%; in assay [5] it was 93.8%; in assay [6], 34.3%; in assay [7] it was 22%.

On to `O=C(/C=C/c1cccc(NC(=O)c2ccccc2Cl)c1)c1nc2ccccc2[nH]1`, for which the values for the IC50 in assay [1], in assay [2] and in assay [3] were 1.28 µM, 4.57 µM and 3.69 µM, respectively.

For the compound `CC(C)C[C@H](NC(=O)[C@@H]1O[C@H]1C(=O)O)C(=O)NCCCCN=C(N)N`, the inhibition in assay [4], in assay [5] and in assay [6] was 100% throughout.

For the compound `CC(=O)O[C@H]1C(=O)[C@@]2(C)[C@H]([C@H](OC(=O)c3ccccc3)[C@]3(O)C[C@H](OC(=O)[C@H](O)[C@@H](NC(=O)c4ccccc4)c4ccccc4)C(C)=C1C3(C)C)[C@]1(OC(C)=O)CO[C@@H]1C[C@@H]2O` [PACLITAXEL], the IC50 in assay [1] was found to be 0.014 µM.

Consider `Cc1ccccc1S(=O)(=O)Nc1cccc(/C=C/C(=O)c2nc3ccccc3[nH]2)c1`, for which the IC50 in assay [1] worked out at 0.955 µM; in assay [2], 4.13 µM; in assay [3], 4.06 µM. For the same compound, the inhibition turned out to be 91.3% in assay [4], 71.3% in assay [5], 40% in assay [6] and 47.8% in assay [7].

As for `O=C(/C=C/c1cccc(NS(=O)(=O)c2ccccc2Cl)c1)c1nc2ccccc2[nH]1`, the IC50 in assay [1] stood at 0.987 µM; in assay [2], 4.28 µM; in assay [3], 4.79 µM. For the same compound, the inhibition in assay [4] was 86.5%; in assay [5], 62.9%; in assay [6], 32.5%; in assay [7] it was 45.7%.

For the origin of these results see ChEMBL document CHEMBL4184179, “Synthesis and biological evaluation of novel synthetic chalcone derivatives as anti-tumor agents targeting Cat L and Cat K” (Bioorg Med Chem, 2018).
